Results from ChEMBL document CHEMBL4610088, “Higginsianins D and E, Cytotoxic Diterpenoids Produced by Colletotrichum higginsianum” (J Nat Prod, 2020).
pIC50: −log10 of the molar value. Active and inactive are the calls of the source. The rule behind the calls is not given here.

Key:
HaCaT [1] = assay: Cytotoxicity against human HaCaT cells at 10 uM after 24 to 72 hrs by MTT assay; format: cell-based
In short: (§1)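 Cells cultured in DMEM with 10% FBS at 37 °C, 5% CO2. 2×10^4 cells seeded per well, exposed to 1 or 10 μM compound for 24, 48 and 72 h. MTT (0.5 mg/mL, phenol red-free DMEM) 3 h at 37 °C; formazan dissolved in acidic isopropanol. A570–A630 read; viability = test/control absorbance. Quadruplicate wells, three independent experiments.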

HaCaT [2] = assay: Cytotoxicity against human HaCaT cells at 1 to 10 uM after 72 hrs by MTT assay; format: cell-based; in short: as §1
HaCaT [3] = assay: Cytotoxicity against human HaCaT cells at 10 uM after 48 hrs by MTT assay relative to control; format: cell-based; in short: as §1
HaCaT [4] = assay: Cytotoxicity against human HaCaT cells assessed as reduction in cell viability at 10 uM after 24 hrs by MTT assay relative to control; format: cell-based; in short: as §1
HaCaT [5] = assay: Cytotoxicity against human HaCaT cells assessed as reduction in cell viability at 1 uM after 24 hrs by MTT assay relative to control; format: cell-based; in short: as §1
NCI-H1299 [6] = assay: Cytotoxicity against human NCI-H1299 cells at 1 uM after 72 hrs by MTT assay relative to control; format: functional; in short: as §1
NCI-H1299 [7] = assay: Cytotoxicity against human NCI-H1299 cells at 10 uM after 72 hrs by MTT assay relative to control; format: functional; in short: as §1
A-431 = assay: Cytotoxicity against human A431 cells after 72 hrs by MTT assay; format: functional, cell-based; conditions: A-431, 72 h; in short: as §1

SMILES | Activity (HaCaT [1]) | Activity (HaCaT [2]) | Activity (HaCaT [3]) | Activity (HaCaT [4]) | Activity (HaCaT [5]) | Activity (NCI-H1299 [6]) | Activity (NCI-H1299 [7]) | pIC50 (A-431)
C=C1CC[C@H]2[C@](C)(CCC=C(C)C)[C@H](O)CC[C@]2(C)[C@@H]1Cc1c(O)c(C)c(C)oc1=O | Toxic |  |  |  |  |  |  | 
C=C1CC[C@H]2[C@](C)(CCC=C(C)C)[C@H](O)CC[C@]2(C)[C@@H]1C[C@]1(C(=O)OC)OC(C)=C(C)C1=O |  | Non-Toxic | Toxic | Non-Toxic | Non-Toxic | inactive | inactive | 
C=C1CC[C@H]2[C@](C)(CCC=C(C)C)[C@H](O)CC[C@]2(C)[C@@H]1C[C@@]1(C(=O)OC)OC(C)=C(C)C1=O |  | Non-Toxic | Toxic | 37% | 40% | 22% | 26% | 6.00
